These results are taken from article PMC3517215 (Journal of medicinal chemistry, 2011).

Several values for one entry are separate records, joined by “and”; a condition that tells them apart may be missing. Equal entries are not always repeated. Bounds are passed on as bounds.

The assay concerns the target T1, human sEH (Homo sapiens, UniProt P34913).
T1 sequence (P34913 1-555): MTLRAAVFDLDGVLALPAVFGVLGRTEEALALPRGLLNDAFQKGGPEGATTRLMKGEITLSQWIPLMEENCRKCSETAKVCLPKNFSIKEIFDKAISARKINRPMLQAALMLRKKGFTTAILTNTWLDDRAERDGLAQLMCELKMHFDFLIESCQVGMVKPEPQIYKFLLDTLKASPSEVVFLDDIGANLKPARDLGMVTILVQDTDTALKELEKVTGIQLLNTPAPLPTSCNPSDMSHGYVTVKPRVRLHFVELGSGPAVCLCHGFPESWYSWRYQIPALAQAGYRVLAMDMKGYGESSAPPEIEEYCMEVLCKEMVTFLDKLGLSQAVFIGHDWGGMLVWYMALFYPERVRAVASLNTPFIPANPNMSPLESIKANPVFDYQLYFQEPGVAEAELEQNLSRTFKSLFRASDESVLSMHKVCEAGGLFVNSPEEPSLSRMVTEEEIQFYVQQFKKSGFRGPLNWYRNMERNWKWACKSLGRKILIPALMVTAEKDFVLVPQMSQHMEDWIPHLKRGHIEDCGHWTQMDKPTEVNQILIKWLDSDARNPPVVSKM
Kind of assay: Human sEH inhibition, fluorescent assay with CMNPC substrate. The class given is biochemical. The method, boiled down:
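Recombinant human sEH from baculovirus-infected Sf9 cells, purified by His-tag affinity, TEV cleavage and anion exchange. Enzyme (1 nM) preincubated 10 min with test compound (DMSO) in 25 mM Bis-Tris/HCl pH 7.0 at 30 °C, then CMNPC added (5 μM). 6-Methoxy-2-naphthaldehyde fluorescence (ex 330/em 465 nm) read over 10 min. IC50 by regression of ≥6 points (≥3 linear); mean of three runs.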

As for `O=C(NCCCc1ccccc1)C1CCCCC1` [Compound 6], the “fold improvement in inhibition relative to compounds 4 or 5” value is on record as > 5 fold.

Consider `O=C(NCCCc1ccccc1)C1CC=CCC1` (stereo not shown) [Compound 7], for which the “fold improvement in inhibition relative to compounds 4 or 5” value is recorded as > 5 fold.

As to `O=C(NCCCc1ccccc1)C1CCC(C(F)(F)F)CC1` (stereo not shown) [Compound 8], the “fold improvement over the non-substituted derivatives (4–7)” value was 3.5–15 fold.

`CC(C)(C)C1CCC(C(=O)NCCCc2ccccc2)CC1` (stereo not shown) [Compound 9]: the “fold improvement over the non-substituted derivatives (4–7)” value is recorded as 3.5–15 fold.

In the case of `O=C(NCCCc1ccccc1)C1CCc2ccccc2C1` (stereo not shown) [Compound 20], the “fold improvement in inhibition potency relative to compound 19” value stood at 3 fold.

`O=C(NCCc1ccccc1)C12CC3CC(CC(C3)C1)C2` [Compound 25]: the “fold decrease in inhibition potency relative to compound 19” value was 4–6 fold.

Turning to `O=C(NCCCCc1ccccc1)C12CC3CC(CC(C3)C1)C2` [Compound 26], the “fold decrease in inhibition potency relative to compound 19” value is recorded as 4–6 fold.

`CCOC(=O)c1ccc(NC(=O)C23CC4CC(CC(C4)C2)C3)cc1` [Compound 27]: the “fold better inhibition in comparison with compound 28” value is > 10 fold.

With `COC(=O)c1ccc(CNC(=O)C23CC4CC(CC(C4)C2)C3)cc1` [Compound 29], the “fold better inhibition than compound 27” value is given as ~10 fold.

Turning to `COC(=O)c1ccc(CCNC(=O)C23CC4CC(CC(C4)C2)C3)cc1` [Compound 30], the “fold loss in inhibition potency relative to compound 29” value is > 7 fold.

On to `COC(=O)c1ccc2cc(NC(=O)C34CC5CC(CC(C5)C3)C4)ccc2c1` [Compound 31, methyl 6-(1-adamantanecarboxamido)naphthalene-2-carboxylate], for which the “fold loss in inhibition potency relative to compound 29” value is 7 fold and > 7 fold.

Consider `COC(=O)c1ccc(CNC(=O)C2CCc3ccccc3C2)cc1` (stereo not shown) [Compound 32, methyl 4-((1,2,3,4-tetrahydronaphthalene-2-carboxamido)methyl)benzoate], for which the “fold improvement relative to compound 29” value is 5 fold.

In the case of `COC(=O)c1ccc(CNC(=O)c2ccc3ccccc3c2)cc1` [Compound 33], the “fold less potent compared to compound 32” value amounted to 3 fold.
